According to ChEMBL document CHEMBL6092210, “Synthesis, in vitro and in vivo biological evaluation of novel dual compounds targeting both acetylcholinesterase and serotonergic 5-HT4 receptors with potential interest in the treatment of Alzheimer's disease” (Eur J Med Chem, 2024):

What was measured:
[1] = molecular target: 5-hydroxytryptamine receptor 4 (Homo sapiens, UniProt Q13639); assay: Binding affinity to human recombinant 5HT4 receptor assessed as inhibition constant incubated for 60 mins
Sequence of 5-hydroxytryptamine receptor 4 (Q13639 whole entry): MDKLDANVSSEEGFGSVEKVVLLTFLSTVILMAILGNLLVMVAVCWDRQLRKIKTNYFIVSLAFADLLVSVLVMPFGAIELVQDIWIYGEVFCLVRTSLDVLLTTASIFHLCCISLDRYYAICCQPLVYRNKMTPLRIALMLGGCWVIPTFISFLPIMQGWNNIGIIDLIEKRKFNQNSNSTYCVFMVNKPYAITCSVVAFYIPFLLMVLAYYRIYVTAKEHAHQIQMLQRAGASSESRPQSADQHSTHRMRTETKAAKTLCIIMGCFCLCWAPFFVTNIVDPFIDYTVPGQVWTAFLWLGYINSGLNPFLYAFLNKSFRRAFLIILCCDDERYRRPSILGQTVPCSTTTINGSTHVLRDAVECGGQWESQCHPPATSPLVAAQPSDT

[2] = Drug metabolism in dog liver microsome measured at 40 mins by UPLC/QE-orbitrap-MS method; type: ADME, Canis lupus familiaris; details: microsomes
Method in brief: (§1)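 Test compound as fumarate salt incubated with human, dog, mouse or rat liver microsomes over 0–60 min. Parent remaining measured by UPLC/QE-orbitrap-MS as relative LC/MS peak area (% of 0 min), n = 1.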

[3] = Drug metabolism in human liver microsome measured at 20 mins by UPLC/QE-orbitrap-MS method; type: ADME; details: microsomes; method in brief: as §1
[4] = Drug metabolism in mouse liver microsome measured at 10 mins by UPLC/QE-orbitrap-MS method; type: ADME; details: microsomes; method in brief: as §1
[5] = Toxicity in C57BL/6 mouse assessed as reversal of scopolamine-induced spontaneous alternation deficit at 3 mg/kg, sc incubated for 30 mins; type: organism-based; details: in vivo, 0.5 h
[6] = Drug metabolism in rat liver microsome measured at 60 mins by UPLC/QE-orbitrap-MS method; type: ADME; details: microsomes, 1 h; method in brief: as §1
Cytochrome P450 2C8 = molecular target: T1, Cytochrome P450 2C8 (Homo sapiens, UniProt P10632); assay: Inhibition of CYP2C8 in human liver microsomes using repaglinide as substrate; type: ADME, Microsome
T1 sequence (P10632 whole entry): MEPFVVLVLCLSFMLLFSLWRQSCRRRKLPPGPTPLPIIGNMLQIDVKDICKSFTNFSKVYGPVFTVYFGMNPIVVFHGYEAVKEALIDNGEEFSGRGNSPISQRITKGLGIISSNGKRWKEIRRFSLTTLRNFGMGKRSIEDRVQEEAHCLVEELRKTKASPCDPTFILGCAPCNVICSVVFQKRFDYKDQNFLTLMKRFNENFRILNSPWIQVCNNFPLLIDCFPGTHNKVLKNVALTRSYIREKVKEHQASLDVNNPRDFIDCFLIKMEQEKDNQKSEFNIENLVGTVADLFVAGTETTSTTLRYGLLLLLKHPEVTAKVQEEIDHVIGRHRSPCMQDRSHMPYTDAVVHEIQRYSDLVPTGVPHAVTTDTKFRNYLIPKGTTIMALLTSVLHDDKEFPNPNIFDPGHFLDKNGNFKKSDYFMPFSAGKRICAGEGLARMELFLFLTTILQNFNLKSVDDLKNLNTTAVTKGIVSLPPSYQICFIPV
Method in brief: (§2)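 Human liver microsomes with a cocktail of CYP-specific probe substrates; metabolite formation monitored for each probe reaction. Test compound (fumarate) at 0.01, 0.1, 1, 10 and 100 μM. Control inhibitors run at a single concentration for each probe reaction. IC50 estimated.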

[7] = Drug metabolism in human liver microsome measured at 60 mins by UPLC/QE-orbitrap-MS method; type: ADME; details: microsomes, 1 h; method in brief: as §1
[8] = MRT in Wistar rat at 0.3 to 3 mg/kg, iv; type: ADME, organism-based; details: in vivo, dose 0.3-3 mg/kg
Method in brief: (§3)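 Single iv dose of 0.3, 1 or 3 mg/kg in 0.9 % saline, three animals per dose (C57Bl6 mice, Wistar rats). Terminal cardiac-puncture blood under isoflurane at six time points. Plasma protein-precipitated and assayed by UHPLC–MS/MS (LLOQ 1 ng/mL). Parameters from non-compartmental analysis.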

[9] = Drug metabolism in rat liver microsome measured at 20 mins by UPLC/QE-orbitrap-MS method; type: ADME; details: microsomes; method in brief: as §1
[10] = Drug metabolism in mouse liver microsome measured at 20 mins by UPLC/QE-orbitrap-MS method; type: ADME; details: microsomes; method in brief: as §1
Cytochrome P450 3A4 [11] = molecular target: T2, Cytochrome P450 3A4 (Homo sapiens, UniProt P08684); assay: Inhibition of CYP3A4 in human liver microsomes using Omeprazole as substrate; type: ADME, Microsome; method in brief: as §2
T2 sequence (P08684 whole entry): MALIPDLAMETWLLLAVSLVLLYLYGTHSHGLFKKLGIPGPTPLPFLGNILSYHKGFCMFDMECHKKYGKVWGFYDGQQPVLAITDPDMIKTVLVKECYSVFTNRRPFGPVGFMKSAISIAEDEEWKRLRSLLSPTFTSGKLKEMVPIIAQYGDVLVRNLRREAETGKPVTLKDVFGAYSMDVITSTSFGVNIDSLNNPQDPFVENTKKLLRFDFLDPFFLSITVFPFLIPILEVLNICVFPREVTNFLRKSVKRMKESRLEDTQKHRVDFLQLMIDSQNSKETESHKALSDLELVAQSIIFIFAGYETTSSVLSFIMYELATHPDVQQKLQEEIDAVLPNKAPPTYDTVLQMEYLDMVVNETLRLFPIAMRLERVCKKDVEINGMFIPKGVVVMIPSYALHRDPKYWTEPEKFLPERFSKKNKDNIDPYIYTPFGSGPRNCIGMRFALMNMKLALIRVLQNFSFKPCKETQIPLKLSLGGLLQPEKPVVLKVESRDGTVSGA

[12] = Drug metabolism in dog liver microsome measured at 60 mins by UPLC/QE-orbitrap-MS method; type: ADME, Canis lupus familiaris; details: microsomes, 1 h; method in brief: as §1
[13] = Toxicity in C57BL/6 mouse assessed as memory impairment at 0.3 mg/kg, ip incubated for 30 mins by novel object recognition test; type: organism-based; details: in vivo, 0.5 h
Cytochrome P450 2C9 = Cytochrome P450 2C9 (Homo sapiens, UniProt P11712); assay: Inhibition of CYP2C9 in human liver microsomes using diclofenac as substrate; type: ADME, Microsome; method in brief: as §2
Sequence of Cytochrome P450 2C9 (P11712 whole entry): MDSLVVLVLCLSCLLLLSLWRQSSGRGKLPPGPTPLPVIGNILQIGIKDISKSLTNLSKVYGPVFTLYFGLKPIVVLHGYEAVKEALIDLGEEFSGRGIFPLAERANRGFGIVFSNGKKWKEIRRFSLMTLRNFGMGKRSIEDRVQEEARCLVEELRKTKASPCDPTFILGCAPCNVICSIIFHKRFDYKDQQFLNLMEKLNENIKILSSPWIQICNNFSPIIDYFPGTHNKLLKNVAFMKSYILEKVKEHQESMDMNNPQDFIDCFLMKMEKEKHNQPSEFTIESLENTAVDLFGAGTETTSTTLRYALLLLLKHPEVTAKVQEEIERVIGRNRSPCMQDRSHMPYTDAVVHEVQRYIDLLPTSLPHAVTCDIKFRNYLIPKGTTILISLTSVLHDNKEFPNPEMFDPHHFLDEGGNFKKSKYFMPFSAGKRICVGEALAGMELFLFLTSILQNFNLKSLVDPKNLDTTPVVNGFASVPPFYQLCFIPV

[14] = Drug metabolism in dog liver microsome measured at 10 mins by UPLC/QE-orbitrap-MS method; type: ADME, Canis lupus familiaris; details: microsomes; method in brief: as §1
Cytochrome P450 2A6 = molecular target: T3, Cytochrome P450 2A6 (Homo sapiens, UniProt P11509); assay: Inhibition of CYP2A6 in human liver microsomes using coumarin as substrate; type: ADME, Microsome; method in brief: as §2
T3 sequence (P11509 whole entry): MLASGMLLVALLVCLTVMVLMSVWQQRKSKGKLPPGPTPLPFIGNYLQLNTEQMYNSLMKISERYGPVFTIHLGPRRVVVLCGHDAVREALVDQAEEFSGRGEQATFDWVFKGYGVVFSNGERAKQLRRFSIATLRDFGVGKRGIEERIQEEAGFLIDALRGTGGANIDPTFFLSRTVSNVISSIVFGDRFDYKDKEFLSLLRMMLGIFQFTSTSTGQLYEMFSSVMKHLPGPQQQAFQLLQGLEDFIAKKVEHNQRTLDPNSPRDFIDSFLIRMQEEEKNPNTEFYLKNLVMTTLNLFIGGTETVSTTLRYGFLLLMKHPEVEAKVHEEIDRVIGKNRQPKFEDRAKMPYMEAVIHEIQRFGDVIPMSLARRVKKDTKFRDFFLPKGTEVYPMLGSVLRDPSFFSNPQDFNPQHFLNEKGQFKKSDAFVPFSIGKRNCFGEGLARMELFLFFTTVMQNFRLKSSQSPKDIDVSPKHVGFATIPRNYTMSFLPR

[15] = Drug metabolism in mouse liver microsome measured at 40 mins by UPLC/QE-orbitrap-MS method; type: ADME; details: microsomes; method in brief: as §1
[16] = Drug metabolism in rat liver microsome measured at 40 mins by UPLC/QE-orbitrap-MS method; type: ADME; details: microsomes; method in brief: as §1
Cytochrome P450 3A4 [17] = molecular target: T2, Cytochrome P450 3A4; assay: Inhibition of CYP3A4 in human liver microsomes using Midazolam as substrate; type: ADME, Microsome; method in brief: as §2
Cytochrome P450 2B6 = molecular target: T4, Cytochrome P450 2B6 (Homo sapiens, UniProt P20813); assay: Inhibition of CYP2B6 in human liver microsomes using bupropion as substrate; type: ADME, Microsome; method in brief: as §2
T4 sequence (P20813 whole entry): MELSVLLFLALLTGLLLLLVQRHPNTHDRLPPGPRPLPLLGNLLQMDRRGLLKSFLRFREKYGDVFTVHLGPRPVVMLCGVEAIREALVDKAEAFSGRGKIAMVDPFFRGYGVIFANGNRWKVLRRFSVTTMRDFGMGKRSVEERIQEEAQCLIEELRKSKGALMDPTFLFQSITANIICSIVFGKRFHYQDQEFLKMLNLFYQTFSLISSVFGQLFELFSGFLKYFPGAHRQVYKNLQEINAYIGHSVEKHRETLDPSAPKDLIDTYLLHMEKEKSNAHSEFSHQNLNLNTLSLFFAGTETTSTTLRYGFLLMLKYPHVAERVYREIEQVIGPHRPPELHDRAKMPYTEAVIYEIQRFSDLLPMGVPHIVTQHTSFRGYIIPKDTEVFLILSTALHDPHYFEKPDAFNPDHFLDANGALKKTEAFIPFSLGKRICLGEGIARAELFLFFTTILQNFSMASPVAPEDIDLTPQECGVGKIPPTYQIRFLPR

[18] = Toxicity in C57BL/6 mouse assessed as spontaneous locomotor activity at 10 mg/kg, ip incubated for 30 mins; type: organism-based; details: in vivo, 0.5 h
[19] = MRT in C57BL6 mouse at 0.3 to 3 mg/kg, iv; type: ADME, organism-based; details: in vivo, dose 0.3-3 mg/kg; method in brief: as §3

Work on `COc1cc(N)c(F)cc1C(=O)CCC1CCN(CC2CCCCC2)CC1.O=C(O)/C=C/C(=O)O` yielded a Ki [1] of 16.3 nM, a Drug metabolism [2] of 40% and a Drug metabolism [3] of 78%. For the same molecule, the Drug metabolism [4] was 63%, the Activity [5] was “Non-toxic” and the Drug metabolism [6] was 6%. The IC50 (Cytochrome P450 2C8) was over 100 µM, the Drug metabolism [7] was 59% and the MRT [8] was 1.15 h. The Drug metabolism [9] was 10%, the Drug metabolism [10] was 44% and the IC50 (Cytochrome P450 3A4 [11]) was 5.4 µM. For the same molecule, the Drug metabolism [12] was 29%, the Activity [13] was “Non-toxic” and the IC50 (Cytochrome P450 2C9) was over 100 µM. For the same molecule, the Drug metabolism [14] was 77%, the IC50 (Cytochrome P450 2A6) was over 100 µM and the Drug metabolism [15] was 25%. The Drug metabolism [16] was 6%, the IC50 (Cytochrome P450 3A4 [17]) was 23.1 µM and the IC50 (Cytochrome P450 2B6) was 95.7 µM. For the same molecule, the Activity [18] was “Non-toxic” and the MRT [19] was 1.15 h.
